# 5HT1E ag: agonists of human 5-HT1E serotonin receptor | P28566 | CHO 5-HT1E Ga15 NFAT-bla reporter, FRET; 0% DMSO wells, 100% control agonist wells | activation, % at 6 µM | 65,000 compounds, 0.69% hits | AID 574;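 active = activation above a set limit, the screen-wide mean activation plus 3 SD, cut at about 8.5% in these data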
# S1P3 ag: agonists of human S1P3 receptor. Q99500. S1P3 NFAT-BLA reporter cells, agonism, FRET ratio; relative to 1 µM S1P, basal subtracted. activation, % at 4.5 µM. 60,000 compounds, 0.1% hits. AID 373;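 active = activation above the screen-wide mean plus 3 SD, cut at about 4.5% in these data, passing the limit was not always enough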
# Target sequence (Q99500 whole entry, looked up): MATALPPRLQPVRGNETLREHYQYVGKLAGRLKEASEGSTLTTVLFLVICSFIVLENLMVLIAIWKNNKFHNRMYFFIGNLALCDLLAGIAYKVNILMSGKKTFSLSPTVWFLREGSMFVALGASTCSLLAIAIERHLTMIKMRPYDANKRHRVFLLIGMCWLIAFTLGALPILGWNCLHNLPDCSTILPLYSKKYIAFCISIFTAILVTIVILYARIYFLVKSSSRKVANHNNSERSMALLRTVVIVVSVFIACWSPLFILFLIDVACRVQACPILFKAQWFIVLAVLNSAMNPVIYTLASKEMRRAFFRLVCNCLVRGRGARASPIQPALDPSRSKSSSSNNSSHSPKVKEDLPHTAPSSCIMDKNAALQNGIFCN
#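 Benchmarks: high control 1 µM S1P / System: stable CHO line with human S1P3, Gα16, NFAT-BLA reporter / Dosing: single compound concentration, 4.5 µM final / Timing: 4 h compound at 37 °C, 2 h substrate at RT / Measured by: FRET β-lactamase substrate fluorescence, excitation 405 nm, 460/535 nm emission ratio, background-subtracted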
# HTR1A agonist: activates the human 5-HT1a serotonin receptor; 65,000 compounds, 0.56% hits; AID 567; activation, % at 10 µM; CHO 5-HT1a Ga15 NFAT-bla reporter, FRET ratio; 0% basal, 100% maximal reference agonist; P08908;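 active = activation above the screen-wide mean activation plus 3 SD, cut at about 19% in these data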
# S1P1 ag-PAM: agonists and agonism potentiators of human S1P1 receptor | AID 449 | 56,000 compounds, 0.57% hits | activation, % at 9.5 µM | P21453 | S1P1 CRE-bla cells, forskolin, beta-lactamase FRET, potentiator mode; S1P1 agonist co-added at EC20, 2 nM; 100% = saturating reference agonist, 0% = basal;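 active = activation above a cutoff set at the mean activation of all tested compounds plus 3 SD, cut at about 54% in these data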;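 also: forskolin at 4 µM as EC80 and the EC20 agonist is SEW2871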
# 5-HT1A blocker: antagonists of human 5-HT1a serotonin receptor; P08908; CHO 5-HT1a Ga15 NFAT-bla reporter, antagonist mode; inhibition, % at 10 µM; 62,000 compounds, 0.68% hits;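 active = inhibition above the mean of all tested compounds plus 3 SD, cut at about 43% in these data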;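 also: receptor stimulated by 5-CT agonist at 100 nM near EC80; beta-lactamase reporter measured by ratiometric fluorescence of a cleavable substrate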
# 5HT1E antag: antagonists of human 5-HT1E serotonin receptor; P28566; 65,000 compounds, 0.99% hits; CHO 5-HT1E Ga15 NFAT-bla reporter, FRET, antagonist; inhibition, % at 6 µM;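 active = inhibition above a set limit, the mean inhibition across every tested compound plus 3 SD, cut at about 29% in these data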;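 also: signal is the 460 over 535 nm emission ratio of beta-lactamase substrate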
# Numbers stand for hits; n = inactive; x = not tested or not shown. Rows were chosen to be rich in hits. Some 3% of all compounds tested hit in one or more screens of this group.
SMILES,5HT1E ag,S1P3 ag,HTR1A agonist,S1P1 ag-PAM,5-HT1A blocker,5HT1E antag
CC(=O)c1ccc(NS(=O)(=O)Cc2ccccc2)cc1,n,n,n,n,n,n
Cc1cccc(N2CCN(C(=O)c3ccc(CS(=O)(=O)c4ccccc4C)o3)CC2C)c1 (centres undefined),n,n,n,n,45.6,39.5
CSCCOC(=O)c1[nH]c2c(c1C)C(=O)CC(c1ccco1)C2 (centres undefined),n,n,n,n,n,56.6
CCNc1nc(CC)nc2c1oc1ccccc12,n,x,n,x,n,28.7
COc1ccc(NC(=O)CN(c2ccc(C)cc2)S(=O)(=O)c2c(C)nn(C)c2C)cc1OC,n,n,n,n,n,n
Cc1noc(C)c1COc1ccc(C(=O)OC(C)C(=O)Nc2ccc(N3CCOCC3)cc2)cc1 (centres undefined),120.3,n,n,n,n,n
COc1ccc(N2CCN(CC(O)c3c[nH]c4ccc(OC)cc34)CC2C)cc1 (centres undefined),n,n,22.9,n,n,n
Cn1c(C(=O)N2CCCc3ccccc32)cc2sccc21,n,n,n,85.7,n,n
COc1cccc(NC(=O)CSc2nc3c(c(-c4ccco4)c2C#N)CCCC3)c1,n,n,n,n,n,n
O=C(Nc1cccc(C(F)(F)F)c1)C1CCCN1S(=O)(=O)c1cccc2cccnc12 (centres undefined),n,n,n,71.2,n,n
COc1cccc(CN(Cc2ccco2)C(c2ccc(F)cc2)c2nnnn2C(C)(C)C)c1 (centres undefined),n,n,n,n,45.7,n
CCOc1ccccc1NC(=O)CN(c1ccc(OC)cc1)S(=O)(=O)c1c(C)noc1C,n,n,n,n,n,68.1
CCOC(=O)C1=C(C)NC(=O)C1(NC(=O)c1cccnc1)C(F)(F)F (centres undefined),n,n,n,n,n,n
CN1CCN(c2nc(N3CCN(c4ccccc4)CC3)ncc2F)CC1,35,n,n,n,n,n
COc1ccccc1-c1nnc2sc(C3CCCCC3)nn12,n,n,n,n,x,n
CCCCOC(=O)c1[nH]c2c(c1C)C(=O)CC(c1cc(OC)c(OC)c(OC)c1)C2 (centres undefined),n,n,n,133.9,n,n
Oc1c(CN2CCCCC2)cc(COCc2ccccc2)c2cccnc12,n,n,n,n,n,48.0
Clc1ccccc1N1CCN(c2ncnc3nc[nH]c23)CC1,n,n,65.6,n,n,n
CSCC[C@H](NC(=O)Nc1ccc(C)cc1C)C(=O)O,n,n,110.8,n,n,n
CC1(C)CC(=O)c2cc(C(=O)NCc3ccco3)c(=O)n(-c3ccccc3)c2C1,n,n,n,n,n,n
CCOc1ccc(N(CC(=O)Nc2ccc(C)c(C)c2)S(=O)(=O)c2c(C)noc2C)cc1,n,n,n,n,n,n
COCCOC(=O)c1[nH]c2c(c1C)C(=O)CC(c1ccco1)C2 (centres undefined),n,n,n,n,n,34.7
CCN(CC(=O)Nc1ccc(OC)c(OC)c1)S(=O)(=O)c1ccc(C)cc1,n,n,22.1,x,n,n
COc1ccc(CCNc2c(C)c(C)nc3ncnn23)cc1,n,n,n,134.4,n,n
CC(c1nnnn1C1CCCCC1)N(Cc1ccccc1)Cc1cccnc1 (centres undefined),n,n,n,n,n,n
SMILES,5HT1E ag,S1P3 ag,HTR1A agonist,S1P1 ag-PAM,5-HT1A blocker,5HT1E antag
COc1cccc(OC)c1OCCCCN1CCCC1,n,n,n,n,n,n
Nc1nc(-c2ccccc2)cc(-c2ccccc2O)n1,n,n,n,n,57,n
CCN(CC)c1ccc2cc(C(=O)Nc3cccnc3N3CCOCC3)c(=O)oc2c1,n,x,n,x,n,n
Nc1nonc1-c1nc2ccccc2n1Cc1ccccc1,n,n,n,x,56,n
Cc1c(C(=O)O)[nH]c2c1C(=O)CC(c1ccccc1)C2 (centres undefined),n,x,n,x,n,n
O=C(NCCSCc1ccccc1)c1cc(S(=O)(=O)N2CCOCC2)ccc1F,n,n,n,n,n,n
O=C(CSCc1ccccc1)N1CCN(Cc2ccc3c(c2)OCO3)CC1,n,n,n,n,n,n
COC(=O)c1sc2ccccc2c1N,n,n,n,n,n,n
Cc1cc(NC(=O)CSc2ccc(-c3nc4cc(C)c(C)cc4[nH]3)cn2)no1,n,x,n,x,n,30.6
FC(F)(F)c1cccnc1N1CCN(c2ncnc3nc[nH]c23)CC1,n,n,n,n,n,n
